The target of experiment [1] is T1, 17-beta-hydroxysteroid dehydrogenase type 1 (Homo sapiens, UniProt P14061).
T1 sequence (P14061 whole entry): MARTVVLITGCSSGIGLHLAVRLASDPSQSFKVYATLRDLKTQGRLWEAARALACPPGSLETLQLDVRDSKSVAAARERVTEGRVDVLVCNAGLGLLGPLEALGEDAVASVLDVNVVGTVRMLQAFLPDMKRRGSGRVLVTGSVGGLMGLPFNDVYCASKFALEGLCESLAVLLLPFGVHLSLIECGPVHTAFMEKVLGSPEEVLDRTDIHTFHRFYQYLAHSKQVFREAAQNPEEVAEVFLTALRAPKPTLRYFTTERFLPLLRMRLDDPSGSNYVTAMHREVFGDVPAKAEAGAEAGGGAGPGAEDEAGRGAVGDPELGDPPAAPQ
As to the kind of experiment: Inhibition of human recombinant 17betaHSD1 expressed in HEK293 cells. The experiment is classed as cell-based. In outline: (§1)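 Lysates of HEK-293 cells expressing human recombinant enzyme; inhibitor 50 nM–30 µM final, DMSO ≤0.1%. 11β-HSD1: 200 nM [1,2,6,7-3H]cortisone, 500 µM NADPH. 17β-HSD1: 200 nM radiolabeled estrone, 500 µM NADPH. 17β-HSD2: 200 nM radiolabeled estradiol, 500 µM NADP+. IC50 by nonlinear regression, first-order kinetics; mean ± SD, at least four experiments.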

Experiment [2] has as its target T2, 17-beta-hydroxysteroid dehydrogenase type 2 (Homo sapiens, UniProt P37059).
T2 sequence (P37059 whole entry): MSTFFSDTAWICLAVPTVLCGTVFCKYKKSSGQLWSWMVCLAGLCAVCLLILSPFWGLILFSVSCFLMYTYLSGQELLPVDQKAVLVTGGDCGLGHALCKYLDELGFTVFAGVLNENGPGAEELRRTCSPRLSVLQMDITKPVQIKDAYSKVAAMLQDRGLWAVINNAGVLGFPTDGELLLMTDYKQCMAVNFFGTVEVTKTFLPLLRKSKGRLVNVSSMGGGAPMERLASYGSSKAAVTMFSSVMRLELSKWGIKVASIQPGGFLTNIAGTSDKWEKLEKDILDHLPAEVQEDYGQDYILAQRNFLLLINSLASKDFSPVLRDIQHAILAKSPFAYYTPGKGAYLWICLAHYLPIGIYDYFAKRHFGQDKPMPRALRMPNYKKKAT
Kind of experiment: Inhibition of human recombinant 17-beta-HSD2 expressed in HEK293 cells. Format: cell-based. In outline: as §1

Experiment [3] has as its target T3, 11-beta-hydroxysteroid dehydrogenase 1 (Homo sapiens, UniProt P28845). As to the kind of experiment: Inhibition of human recombinant 11-beta-HSD1 expressed in HEK293 cells at 10 uM. Format: cell-based. On the set-up: scale not given: the % may be the effect or the level left. The method in brief: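 Lysates of HEK-293 cells expressing human 11β-HSD1; conversion of 200 nM tritiated cortisone with 500 µM NADPH, test compound at 10 µM; percent inhibition reported.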
Target sequence in this assay (P28845 whole entry, looked up): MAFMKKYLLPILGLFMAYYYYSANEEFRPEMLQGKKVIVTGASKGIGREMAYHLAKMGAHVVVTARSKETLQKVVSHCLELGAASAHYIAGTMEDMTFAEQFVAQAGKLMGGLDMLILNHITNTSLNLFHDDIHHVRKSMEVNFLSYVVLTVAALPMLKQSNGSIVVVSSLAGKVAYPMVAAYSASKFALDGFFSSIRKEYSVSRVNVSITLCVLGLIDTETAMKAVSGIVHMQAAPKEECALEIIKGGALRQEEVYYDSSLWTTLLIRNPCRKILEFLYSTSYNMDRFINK

For the next experiment, the system named is HEK293. Kind of experiment: Cytotoxicity against HEK293 cells upto 40 uM by MTT assay. Format: functional, cell-based. The settings on record: Homo sapiens. In outline: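 HEK-293 cells on poly-D-lysine-coated wells exposed 4 h at 37 °C to 40 µM compound, then fresh medium with 0.5 mg/mL MTT; formazan dissolved in DMSO, absorbance A570 − A690. Controls: chloroform 1% v/v and NaOH 50 mM.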

Experiment [4] has as its target T4, 11-beta-hydroxysteroid dehydrogenase type 2 (Homo sapiens, UniProt P80365).
T4 sequence (P80365 whole entry): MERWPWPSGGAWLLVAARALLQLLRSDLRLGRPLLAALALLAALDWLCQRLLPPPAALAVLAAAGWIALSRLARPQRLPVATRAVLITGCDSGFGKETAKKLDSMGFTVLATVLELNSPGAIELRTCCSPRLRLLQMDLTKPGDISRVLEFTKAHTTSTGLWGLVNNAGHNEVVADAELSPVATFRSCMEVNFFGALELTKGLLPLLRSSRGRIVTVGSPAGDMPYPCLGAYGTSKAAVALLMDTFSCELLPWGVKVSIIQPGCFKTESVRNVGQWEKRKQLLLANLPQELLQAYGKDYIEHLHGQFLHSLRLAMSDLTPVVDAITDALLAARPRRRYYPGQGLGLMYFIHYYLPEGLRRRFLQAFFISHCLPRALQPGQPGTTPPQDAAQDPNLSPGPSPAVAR
Kind of experiment: Inhibition of human recombinant 11betaHSD2 transfected in intact HEK293 cells. Format: cell-based.

Experiment [5] concerns the target T3, 11-beta-hydroxysteroid dehydrogenase 1. Kind of experiment: Inhibition of human recombinant 11-beta-HSD1 transfected in intact HEK293 cells. Format: cell-based. The method in brief: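 HEK-293 cells cotransfected (calcium phosphate) with 11β-HSD1 and H6PDH plasmids, replated after 6 h at 30000 cells/well in steroid-free DMEM for 18 h. Inhibitor 50 nM–20 µM final with 200 nM radiolabeled cortisone, 90 min at 37 °C; stopped with excess unlabeled steroids in methanol, TLC, scintillation counting. Mean ± SD, at least four experiments.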
Target sequence in this assay (P28845 whole entry): as the sequence (P28845 whole entry, looked up) above

The target in experiment [6] is Mineralocorticoid receptor (Homo sapiens) (UniProt P08235). Kind of experiment: Inhibition of MR-mediated transactivation of galactosidase reporter gene in HEK293 cells. On the technique in general: In a reporter assay the amount or activity of a reporter protein is the signal.
Experiment [7] concerns the target T5, 11-beta-hydroxysteroid dehydrogenase 1 (Mus musculus, UniProt P50172). As to the kind of experiment: Inhibition of 11-beta-HSD1-dependent cortisone conversion to cortisol in mouse intact C2C12 cells. The experiment is classed as functional, cell-based. In outline:
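Differentiation: confluent C2C12 myoblasts kept 7 days in DMEM with 2% horse serum to form myotubes. Day-7 myotubes incubated 1 h at 37 °C with 200 nM radiolabeled cortisone and varying inhibitor (formation linear over 15–60 min). Steroids extracted from medium with ethyl acetate, separated by TLC, conversion by scintillation counting.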

Experiment [8] addresses T5, 11-beta-hydroxysteroid dehydrogenase 1. As to the kind of experiment: Inhibition of 11-beta-HSD1-dependent cortisone conversion to cortisol in mouse intact 3T3 L1 cells. The experiment is classed as functional, cell-based. The method in brief:
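3T3-L1 preadipocytes grown to confluence, held 48 h, differentiated 48 h (0.25 mM IBMX, 0.5 µM dexamethasone, 1 µg/mL insulin), then insulin medium 72 h, then insulin-free. Adipocytes incubated 45 min at 37 °C with 200 nM radiolabeled cortisone plus inhibitor at various concentrations. Medium steroids extracted, separated by TLC, scintillation counted.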

Experiment [9] addresses T6, Mineralocorticoid receptor (Homo sapiens, UniProt P08235).
T6 sequence (P08235 whole entry): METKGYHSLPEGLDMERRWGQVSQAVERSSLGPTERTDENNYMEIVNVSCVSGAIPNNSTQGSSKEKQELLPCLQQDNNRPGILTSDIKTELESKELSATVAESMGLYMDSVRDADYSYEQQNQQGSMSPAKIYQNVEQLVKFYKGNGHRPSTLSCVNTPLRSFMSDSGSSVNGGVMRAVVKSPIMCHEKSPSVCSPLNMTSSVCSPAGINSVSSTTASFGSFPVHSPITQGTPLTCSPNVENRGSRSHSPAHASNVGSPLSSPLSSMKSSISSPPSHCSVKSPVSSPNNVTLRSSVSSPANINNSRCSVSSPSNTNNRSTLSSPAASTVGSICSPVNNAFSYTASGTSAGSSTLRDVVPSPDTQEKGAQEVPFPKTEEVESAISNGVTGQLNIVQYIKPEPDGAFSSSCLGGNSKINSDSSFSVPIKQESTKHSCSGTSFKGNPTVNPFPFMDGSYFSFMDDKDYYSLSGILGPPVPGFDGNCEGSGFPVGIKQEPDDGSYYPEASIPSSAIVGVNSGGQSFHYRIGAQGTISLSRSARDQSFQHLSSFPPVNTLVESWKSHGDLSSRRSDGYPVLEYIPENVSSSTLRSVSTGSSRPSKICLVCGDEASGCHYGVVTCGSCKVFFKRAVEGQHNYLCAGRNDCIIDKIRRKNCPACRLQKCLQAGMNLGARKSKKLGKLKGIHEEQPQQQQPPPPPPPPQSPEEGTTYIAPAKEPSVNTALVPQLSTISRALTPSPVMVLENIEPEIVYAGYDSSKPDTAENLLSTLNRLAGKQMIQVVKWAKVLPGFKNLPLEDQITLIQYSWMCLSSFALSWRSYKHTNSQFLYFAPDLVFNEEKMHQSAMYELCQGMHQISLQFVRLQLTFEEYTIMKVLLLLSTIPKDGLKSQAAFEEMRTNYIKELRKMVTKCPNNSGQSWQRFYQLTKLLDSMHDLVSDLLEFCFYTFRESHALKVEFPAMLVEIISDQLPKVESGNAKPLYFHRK
As to the kind of experiment: Antagonist activity against MR. Format: functional. In outline:
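HEK-293 cells on poly-L-lysine-coated wells, transfected with pMMTV-LacZ reporter, pCMV-LUC control and MR expression vector plus empty pcDNA3. […] Four independent experiments, means ± SD.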

The target in a further experiment is T7, Glucocorticoid receptor (Homo sapiens, UniProt P04150).
T7 sequence (P04150 whole entry): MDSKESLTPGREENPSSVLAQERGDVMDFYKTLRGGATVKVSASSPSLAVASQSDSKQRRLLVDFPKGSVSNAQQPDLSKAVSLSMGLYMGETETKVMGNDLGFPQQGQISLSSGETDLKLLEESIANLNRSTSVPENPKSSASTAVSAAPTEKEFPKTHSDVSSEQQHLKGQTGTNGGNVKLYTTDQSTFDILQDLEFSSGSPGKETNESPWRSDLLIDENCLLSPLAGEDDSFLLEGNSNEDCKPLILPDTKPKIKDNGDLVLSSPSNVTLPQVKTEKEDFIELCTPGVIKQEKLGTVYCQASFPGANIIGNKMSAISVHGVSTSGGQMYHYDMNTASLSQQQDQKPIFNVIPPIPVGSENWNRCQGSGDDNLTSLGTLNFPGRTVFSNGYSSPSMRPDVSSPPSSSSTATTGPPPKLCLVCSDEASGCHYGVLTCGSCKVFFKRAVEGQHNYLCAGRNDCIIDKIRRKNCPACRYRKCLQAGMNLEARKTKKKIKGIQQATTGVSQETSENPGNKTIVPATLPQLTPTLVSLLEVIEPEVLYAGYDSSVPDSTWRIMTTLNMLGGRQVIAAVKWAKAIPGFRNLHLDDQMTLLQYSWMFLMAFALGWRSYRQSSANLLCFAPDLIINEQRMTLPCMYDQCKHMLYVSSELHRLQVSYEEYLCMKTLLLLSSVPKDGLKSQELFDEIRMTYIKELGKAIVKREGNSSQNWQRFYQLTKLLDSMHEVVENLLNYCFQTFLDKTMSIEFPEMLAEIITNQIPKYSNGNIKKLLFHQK
Kind of experiment: Inhibition of GR-mediated transactivation of galactosidase reporter gene in HEK293 cells in absence of 11betaHSD1. The experiment is classed as functional, cell-based. In outline: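 HEK-293 cells transfected with pMMTV-LacZ, pCMV-LUC and GR plus empty pcDNA3 (no 11β-HSD1/H6PDH). After 6 h, washed into steroid-free medium, then 24 h with 100 nM cortisol and graded inhibitor. β-Galactosidase normalized to luciferase, as % of steroid-only control. Four independent experiments, means ± SD.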

Structures are written as SMILES. Activity calls are given as the source filed them. The calls are words filed in the database; no cut-off is given here.

T5 sequence (P50172 whole entry): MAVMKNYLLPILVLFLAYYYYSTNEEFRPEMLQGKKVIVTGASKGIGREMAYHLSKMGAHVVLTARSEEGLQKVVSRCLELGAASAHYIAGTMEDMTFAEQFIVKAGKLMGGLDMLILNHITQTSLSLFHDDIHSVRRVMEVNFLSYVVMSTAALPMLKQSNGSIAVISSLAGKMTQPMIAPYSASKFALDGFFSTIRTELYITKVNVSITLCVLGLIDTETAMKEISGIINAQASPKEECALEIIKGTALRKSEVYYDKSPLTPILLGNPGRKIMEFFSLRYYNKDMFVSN

Broadly, the IC50 is the concentration that gives 50% inhibition. For `CC(=O)O[C@H]1CC[C@]2(C)[C@H]3C(=O)C=C4[C@@H]5C[C@@](C)(C(=O)O)CC[C@]5(C)CC[C@@]4(C)[C@]3(C)CC[C@H]2C1(C)C` [ACETOXOLONE], the figures for the IC50 in experiment [1] and in experiment [2] were 18.8 µM and 3.78 µM, respectively. In addition, the Activity in experiment [3] was more than 70%; with HEK293, “Not toxic”.
For the compound `COC(=O)[C@@]1(C)CC[C@]2(C)CC[C@]3(C)C(=CC(=O)[C@@H]4[C@@]5(C)CC[C@H](Oc6ccccc6C(=O)O)C(C)(C)[C@@H]5CC[C@]43C)[C@@H]2C1`, the IC50 in experiment [2] came out at 10.3 µM; in experiment [4] it was 48 µM; in [5] it was 3.84 µM. Also, the values for the Activity (in experiment [3]; in the experiment on HEK293) were more than 70% and “Not toxic”, respectively.
On to `CC1(C)[C@@H](N)CC[C@]2(C)[C@H]3C(=O)C=C4[C@@H]5C[C@@](C)(C(=O)O)CC[C@]5(C)CC[C@@]4(C)[C@]3(C)CC[C@@H]12`, for which the IC50 was more than 30 µM in experiment [1], 6.04 µM in experiment [4] and 1.02 µM in experiment [5]. The Activity in experiment [3] was more than 70%; with HEK293 it was “Not toxic”.
Regarding `C[C@]12CCC(=O)C=C1CC[C@@H]1[C@@H]2C(=O)C[C@@]2(C)[C@H]1CC[C@]2(O)C(=O)CO`, in [6], the result was inactive.
As to `COc1ccc(CCNC(=O)C23CCC(C)(C(=O)C2=O)C3(C)C)cc1OC` (centres undefined), the IC50 in [1] turned out to be 20.2 µM; in [7], 4.17 µM; in [8], 3.9 µM; in [5], 5.21 µM. For the same compound, the figures for the Activity (in [3]; in the experiment on HEK293) were more than 70% and “Not toxic”, respectively.
With `C[C@H]1C[C@@]2(C)CC[C@](C)(C(=O)N[C@H](Cc3ccccc3)C(=O)O)C[C@@]2(C)C2=CC(=O)[C@@H]3[C@@]4(C)CC[C@H](O)C(C)(C)[C@@H]4CC[C@@]3(C)[C@@]21C`, the IC50 in experiment [1] is more than 30 µM; in experiment [2], 23.6 µM. The Activity was more than 70% in experiment [3] and “Not toxic” in the experiment on HEK293.
For the compound `CC(=O)OC1CC[C@]2(C)C3=C(C(=O)C[C@H]2C1(C)C)[C@]1(C)CCC(C(C)CCC(=O)O)[C@@]1(C)CC3=O` (some centres undefined), the IC50 in [9] is 21 µM; against Glucocorticoid receptor it was 11.8 µM. Further, the Activity in [3] is more than 70%; with HEK293, “Not toxic”.
